Test results published in ChEMBL document CHEMBL3813699, “Structure-Activity Relationships of a Diverse Class of Halogenated Phenazines That Targets Persistent, Antibiotic-Tolerant Bacterial Biofilms and Mycobacterium tuberculosis” (J Med Chem, 2016).
pIC50: −log10 of the molar value. Converted amounts (≈) assume the structure as drawn.

How the values were obtained:
Staphylococcus aureus [1] = test: Antibacterial activity against methicillin-resistant Staphylococcus aureus BAA-44 incubated for 16 to 18 hrs by broth microdilution method; type: functional
Enterococcus faecium [2] = test: Antibacterial activity against vancomycin-resistant Enterococcus faecium ATCC 700221 incubated for 16 to 18 hrs by broth microdilution method; type: functional
[3] = Induction of hemolysis in human RBC at 200 uM incubated for 1 hr; type: cell-based, Erythrocyte; conditions: red blood cells, read-out: Activity
How it was run: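 Human RBCs (EDTA), washed three times in Tris-buffered saline pH 7.2; 2% hRBC with compound at final 200 µM, 1 h 37 °C; supernatant OD405; % hemolysis relative to DMSO (0%) and Triton X (100%).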

[4] = test system: Staphylococcus epidermidis; test: Antibacterial activity against Staphylococcus epidermidis ATCC 12228 incubated for 16 to 18 hrs by broth microdilution method; type: functional
Staphylococcus aureus [5] = test: Antibiofilm activity against methicillin-resistant Staphylococcus aureus isolate 2 assessed as biofilm eradication incubated for 24 hrs by CBD assay; type: functional; conditions: for MBC: Staphylococcus aureus, isolate 2, 24 h
How it was run: (§1)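 Calgary Biofilm Device: pegs inoculated with mid-log culture diluted 1,000-fold in TSB + 0.5% glucose, 24 h 37 °C; washed pegs challenged with 2-fold dilutions 24 h 37 °C; pegs moved to fresh TSBG 24 h; MBEC = lowest concentration leaving no turbidity; 2–6 independent experiments.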

[6] = test system: Mycobacterium tuberculosis; test: Antibacterial activity against Mycobacterium tuberculosis H37Ra ATCC 25177 after 7 days by two-fold serial dilution method; type: functional; conditions: H37Ra ATCC 25177, 168 h
Staphylococcus aureus [7] = test: Antibacterial activity against methicillin-resistant Staphylococcus aureus clinical isolate 2 incubated for 16 hrs by broth microdilution method; type: functional; conditions: isolate 2, 16 h
HeLa = test: Cytotoxicity against human HeLa cells after 24 hrs by LDH release assay; type: cell-based
How it was run: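 HeLa in DMEM + 10% FBS, 37 °C 5% CO2, at 70–80% confluence treated with 25, 50, 100 µM for 24 h; DMSO vehicle; Triton X-100 2% v/v max-LDH control, medium-only negative; supernatant with LDH reaction mix 30 min room temperature, stopped, absorbance 490 nm.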

[8] = test system: Staphylococcus epidermidis; test: Antibacterial activity against methicillin-resistant Staphylococcus epidermidis ATCC 35984 assessed as biofilm eradication incubated for 24 hrs by CBD assay; type: functional; conditions: for MBC: Staphylococcus epidermidis, ATCC 35984, 24 h; how it was run: as §1
Staphylococcus aureus [9] = test: Antibacterial activity against methicillin-resistant Staphylococcus aureus clinical isolate 2 incubated for 16 to 18 hrs by broth microdilution method; type: functional
[10] = test system: Staphylococcus epidermidis; test: Antibacterial activity against methicillin-resistant Staphylococcus epidermidis ATCC 35984 incubated for 16 to 18 hrs by broth microdilution method; type: functional
Enterococcus faecium [11] = test: Antibiofilm activity against […]-resistant Enterococcus faecium ATCC 700221 assessed as biofilm eradication incubated for 24 hrs by CBD assay; type: functional; conditions: for MBC: Enterococcus faecium, ATCC 700221, 24 h; how it was run: as §1
Staphylococcus aureus [12] = test: Antibacterial activity against methicillin-resistant Staphylococcus aureus BAA-1707 incubated for 16 to 18 hrs by broth microdilution method; type: functional
Staphylococcus aureus [13] = test: Antibiofilm activity against methicillin-resistant Staphylococcus aureus BAA-1707 assessed as biofilm eradication incubated for 24 hrs by CBD assay; type: functional; how it was run: as §1
Staphylococcus aureus [14] = test: Antibacterial activity against methicillin-resistant Staphylococcus aureus clinical isolate 2 incubated for 16 hrs by broth microdilution method in presence of Cu2+; type: functional; conditions: isolate 2, 16 h
Staphylococcus aureus [15] = test: Antibacterial activity against methicillin-resistant Staphylococcus aureus clinical isolate 2 incubated for 16 hrs by broth microdilution method in presence of Fe2+; type: functional; conditions: isolate 2, 16 h

SMILES | MIC (Staphylococcus aureus [1]) [µM] | MIC (Enterococcus faecium [2]) [µM] | hemolysis at 1 h, 200 µM [3] [%] | MIC [4] [µM] | MBEC (Staphylococcus aureus [5]) [µM] | MBC (Staphylococcus aureus [5]) [µM] | MIC [6] [µM] | MIC (Staphylococcus aureus [7]) [µM] | pIC50 (HeLa) | MBEC [8] [µM] | MBC [8] [µM] | MIC (Staphylococcus aureus [9]) [µM] | MIC [10] [µM] | MBEC (Enterococcus faecium [11]) [µM] | MBC (Enterococcus faecium [11]) [µM] | MIC (Staphylococcus aureus [12]) [µM] | MBEC (Staphylococcus aureus [13]) [µM] | MBC (Staphylococcus aureus [13]; Staphylococcus aureus, BAA-1707, 24 h) [µM] | MIC (Staphylococcus aureus [14]) [µM] | MIC (Staphylococcus aureus [15]) [µM]
Cc1nc2c(Br)cc(Br)c(O)c2nc1C | 6.25 (≈ 2.07 µg/mL) | 25 (≈ 8.3 µg/mL) | ≤ 1 | 12.5 (≈ 4.15 µg/mL) | 1500 | 125 (≈ 41.5 µg/mL) |  |  |  |  |  |  |  |  |  |  |  |  |  | 
Cc1nc2c(I)cc(I)c(O)c2nc1C |  | 6.25 (≈ 2.66 µg/mL) | 1.2 | 2.35 (≈ 1 µg/mL) |  | 93.8 (≈ 40 µg/mL) | > 50 | 1.17 (≈ 0.498 µg/mL) | < 4.00 | 125 | 23.5 (≈ 10 µg/mL) |  |  |  |  |  |  |  |  | 
COc1cccc2nc3cc(Cl)c(Cl)cc3nc12 |  | > 100 |  | > 100 |  |  |  |  |  |  |  | > 100 | > 100 |  |  |  |  |  |  | 
Oc1c(I)cc(I)c2nc3ccccc3nc12 | 3.13 (≈ 1.4 µg/mL) | 6.25 (≈ 2.8 µg/mL) | ≤ 1 | 1.56 (≈ 0.699 µg/mL) | 93.8 | 31.3 (≈ 14 µg/mL) |  |  | < 4.00 | 23.5 | 31.3 (≈ 14 µg/mL) | 3.13 (≈ 1.4 µg/mL) | 1.17 (≈ 0.524 µg/mL) | 15.6 | 23.5 (≈ 10.5 µg/mL) | 3.13 (≈ 1.4 µg/mL) |  |  |  | 
Oc1c(I)cc(Br)c2nc3ccccc3nc12 |  | 6.25 (≈ 2.51 µg/mL) |  |  | 250 | 46.9 (≈ 18.8 µg/mL) |  |  |  |  |  |  |  |  |  |  |  |  |  | 
CCCCCCCCCC(=O)N[C@@H](Cc1c[nH]c2ccccc12)C(=O)N[C@@H](CC(N)=O)C(=O)N[C@@H](CC(=O)O)C(=O)N[C@@H]1C(=O)NCC(=O)N[C@@H](CCCN)C(=O)N[C@@H](CC(=O)O)C(=O)N[C@H](C)C(=O)N[C@@H](CC(=O)O)C(=O)NCC(=O)N[C@H](CO)C(=O)N[C@@H]([C@H](C)CC(=O)O)C(=O)N[C@@H](CC(=O)c2ccccc2N)C(=O)O[C@@H]1C [DAPTOMYCIN] | 18.8 (≈ 30.5 µg/mL) |  |  | 6.25 (≈ 10.1 µg/mL) | >2000 | 62.5 (≈ 101 µg/mL) |  | 6.25 (≈ 10.1 µg/mL) |  |  |  |  | 12.5 (≈ 20.3 µg/mL) |  |  | 3.13 (≈ 5.07 µg/mL) | >2000 | 125 (≈ 203 µg/mL) | 12.5 | 6.25
Oc1c(Br)cc(Br)c2nc3cc4ccccc4cc3nc12 | 75 (≈ 30.3 µg/mL) |  | ≤ 1 | 12.5 (≈ 5.05 µg/mL) | >200 | 200 (≈ 80.8 µg/mL) |  |  |  |  |  | > 100 |  |  |  | 50 (≈ 20.2 µg/mL) |  |  |  | 
Oc1c(I)cc(I)c2nccnc12 | 1.56 (≈ 0.621 µg/mL) | 12.5 (≈ 4.97 µg/mL) | ≤ 1 | 6.25 (≈ 2.49 µg/mL) | >2000 | > 2000 |  |  |  | >1000 | 750 (≈ 298 µg/mL) | 3.13 (≈ 1.25 µg/mL) | 3.13 (≈ 1.25 µg/mL) |  |  | 1.56 (≈ 0.621 µg/mL) |  |  |  | 
N#CC(C#N)=NNc1cccc(Cl)c1 [CARBONYL CYANIDE M-CHLOROPHENYLHYDRAZONE] |  |  | 3.5 |  | 1000 | 31.3 (≈ 6.4 µg/mL) |  |  |  | 93.8 | 31.3 (≈ 6.4 µg/mL) |  |  |  |  |  |  |  |  | 
C=CCc1cc(Br)c2nc3ccccc3nc2c1O |  | > 100 |  | > 100 |  |  |  |  |  |  |  | > 100 |  |  |  |  |  |  |  | 
Oc1c(Cl)cc(Br)c2nc3ccccc3nc12 | 3.13 (≈ 0.969 µg/mL) | 6.25 (≈ 1.93 µg/mL) | ≤ 1 | 3.13 (≈ 0.969 µg/mL) | >1000 | 62.5 (≈ 19.3 µg/mL) |  |  | < 4.00 | 375 | 31.3 (≈ 9.69 µg/mL) |  | 1.56 (≈ 0.483 µg/mL) | 11.7 | 11.7 (≈ 3.62 µg/mL) |  |  |  |  | 
Oc1c(I)cc(Cl)c2nc3ccccc3nc12 | 12.5 (≈ 4.46 µg/mL) | 6.25 (≈ 2.23 µg/mL) | ≤ 1 | 25 (≈ 8.91 µg/mL) | 250 | 93.8 (≈ 33.4 µg/mL) |  |  |  | 250 | 125 (≈ 44.6 µg/mL) | 25 (≈ 8.91 µg/mL) | 25 (≈ 8.91 µg/mL) |  |  | 3.13 (≈ 1.12 µg/mL) |  |  |  | 
CCCCCCCCCC(=O)N[C@@H](Cc1c[nH]c2ccccc12)C(=O)N[C@H](CC(N)=O)C(=O)N[C@@H](CC(=O)O)C(=O)N[C@@H]1C(=O)NCC(=O)N[C@@H](CCCN)C(=O)N[C@@H](CC(=O)O)C(=O)N[C@H](C)C(=O)N[C@@H](CC(=O)O)C(=O)NCC(=O)N[C@H](CO)C(=O)N[C@@H]([C@H](C)CC(=O)O)C(=O)N[C@@H](CC(=O)c2ccccc2N)C(=O)O[C@@H]1C [DAPTOMYCIN] |  |  | 1.7 |  |  |  |  |  |  |  |  |  |  |  |  |  |  |  |  | 
Oc1c(Br)cc(Br)c2nccnc12 | 12.5 (≈ 3.8 µg/mL) | 100 (≈ 30.4 µg/mL) | 1.8 | 18.8 (≈ 5.71 µg/mL) | >2000 | 1500 (≈ 456 µg/mL) |  |  | < 4.00 |  |  | 25 (≈ 7.6 µg/mL) | 18.8 (≈ 5.71 µg/mL) |  |  | 6.25 (≈ 1.9 µg/mL) |  |  |  | 
